From ChEMBL document CHEMBL1148921, “Steroidal glycosides from the bulbs of Ornithogalum thyrsoides” (J Nat Prod, 2004)
Converted amounts (≈) assume the structure as drawn.

Legend:
HL-60 = test: Cytotoxicity against human HL60 cells after 72 hrs by MTT assay; format: functional, cell-based; conditions: HL-60, 72 h
Summary of the method: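 HL-60 leukemia cells seeded in 96-well plates, held 24 h at 37 °C in 5% CO2/air, then given sample in EtOH-H2O (1:1) to final 0.1-20 µg/mL; solvent alone for controls. Exposure 72 h, then MTT for 4 h at 37 °C; cells and formazan pelleted, formazan dissolved in DMSO, A550 read. Triplicate; IC50 = concentration cutting viable cell number by 50%.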

HSC-2 = test: Cytotoxicity against human HSC2 cells after 24 hrs by MTT assay; format: functional, cell-based; conditions: HSC-2, 24 h
Summary of the method: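 HSC-2 monolayers kept in DMEM with 10% heat-inactivated FBS at 37 °C, 5% CO2. Trypsinized cells plated, grown 24 h, PBS-washed, exposed 24 h with or without compound. After PBS wash, 0.2 mg/mL MTT in DMEM/10% FBS for 4 h; cells lysed in DMSO and absorbance taken as relative viable cell number. IC50 reported.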

SMILES	IC50 (HL-60) [µg/mL]	IC50 (HSC-2) [µg/mL]
COc1cc(C(=O)OC[C@H]2O[C@@H](O[C@@H]3C[C@H](O)C[C@@H]4CC[C@H]5[C@@H]6C[C@H](O[C@@H]7O[C@H](CO)[C@@H](O)[C@H](O)[C@H]7O)[C@H]([C@H](C)[C@@H](O)CCC(C)C)[C@@]6(C)CC[C@@H]5[C@]43C)[C@H](O)[C@@H](O)[C@@H]2O)cc(OC)c1OC	5 (≈ 5.23 µM)	> 100
CC(C)=CC[C@H](O)[C@@H](C)[C@H]1[C@@H](O[C@@H]2O[C@@H](C)[C@H](O)[C@@H](O)[C@H]2O)C[C@H]2[C@@H]3CC[C@H]4C[C@@H](O)C[C@@H](O[C@@H]5O[C@@H](C)[C@H](O)[C@@H](O)[C@H]5O)[C@]4(C)[C@H]3CC[C@]12C	> 10	> 100
CC(C)=CC[C@H](O)[C@@H](C)[C@H]1[C@@H](O[C@@H]2O[C@@H](C)[C@H](O)[C@@H](O)[C@H]2O)C[C@H]2[C@@H]3CC=C4C[C@@H](O)C[C@@H](O[C@@H]5O[C@@H](C)[C@H](O)[C@@H](O)[C@H]5O)[C@]4(C)[C@H]3CC[C@]12C	5.1 (≈ 7.04 µM)	> 100
C[C@@H]1CC[C@@]2(OC1)O[C@H]1C[C@H]3[C@@H]4CC=C5C[C@@H](O)C[C@@H](O[C@@H]6OC[C@H](O)[C@H](O[C@@H]7OC[C@@H](O)[C@H](O)[C@H]7O)[C@H]6O[C@@H]6O[C@@H](C)[C@H](O)[C@@H](O)[C@H]6O)[C@]5(C)[C@H]4CC[C@]3(C)[C@H]1[C@@H]2C	1.9 (≈ 2.26 µM)	21.2 (≈ 25.2 µM)
C[C@@H]1CC[C@@]2(OC1)O[C@H]1C[C@H]3[C@@H]4CC[C@H]5C[C@@H](O)C[C@@H](O[C@@H]6O[C@H](CO)[C@@H](O)[C@H](O)[C@H]6O)[C@]5(C)[C@H]4CC[C@]3(C)[C@H]1[C@@H]2C	1.6 (≈ 2.69 µM)	34.6 (≈ 58.2 µM)
C[C@@H]1CC[C@@]2(OC1)O[C@H]1C[C@H]3[C@@H]4CC=C5C[C@@H](O)C[C@@H](O[C@@H]6OC[C@H](O)[C@H](O)[C@H]6O[C@@H]6O[C@@H](C)[C@H](O)[C@@H](O)[C@H]6O)[C@]5(C)[C@H]4CC[C@]3(C)[C@H]1[C@@H]2C	2.2 (≈ 3.1 µM)	19.9 (≈ 28.1 µM)
COc1cc(C(=O)OC[C@H]2O[C@@H](O[C@@H]3C[C@H](O)C[C@@H]4CC[C@H]5[C@@H]6C[C@H](O[C@@H]7O[C@H](CO)[C@@H](O)[C@H](O)[C@H]7O)[C@H]([C@H](C)[C@@H](O)CC=C(C)C)[C@@]6(C)CC[C@@H]5[C@]43C)[C@H](O)[C@@H](O)[C@@H]2O)cc(OC)c1OC	> 10	> 100
CC(C)CC[C@H](O)[C@@H](C)[C@H]1[C@@H](O[C@@H]2O[C@H](CO)[C@@H](O)[C@H](O)[C@H]2O)C[C@H]2[C@@H]3CC[C@H]4C[C@@H](O)C[C@@H](O[C@@H]5O[C@H](CO)[C@@H](O)[C@H](O)[C@H]5O)[C@]4(C)[C@H]3CC[C@]12C	> 10	> 100
CC(C)CC[C@H](O)[C@@H](C)[C@H]1[C@@H](O[C@@H]2O[C@@H](C)[C@H](O)[C@@H](O)[C@H]2O)C[C@H]2[C@@H]3CC=C4C[C@@H](O)C[C@@H](O[C@@H]5O[C@@H](C)[C@H](O)[C@@H](O)[C@H]5O)[C@]4(C)[C@H]3CC[C@]12C	> 10	> 100
C[C@@H]1O[C@@H](O[C@H]2[C@H](O[C@@H]3C[C@H](O)CC4=CC[C@H]5[C@@H]6C[C@@H]7O[C@]8(C[C@H](O)[C@@H](C)CO8)[C@@H](C)[C@@H]7[C@@]6(C)CC[C@@H]5[C@]43C)OC[C@H](O)[C@@H]2O[C@@H]2OC[C@@H](O)[C@H](O)[C@H]2O)[C@H](O)[C@H](O)[C@H]1O	> 10	> 100
CC(=O)OC[C@H]1O[C@@H](O[C@H]2C[C@H]3[C@@H]4CC[C@H]5C[C@@H](O)C[C@@H](O[C@@H]6O[C@@H](C)[C@H](O)[C@@H](O)[C@H]6O)[C@]5(C)[C@H]4CC[C@]3(C)[C@H]2[C@H](C)[C@@H](O)CCC(C)C)[C@H](O)[C@@H](O)[C@@H]1O	5.3 (≈ 6.73 µM)	> 100
CC(C)CC[C@H](O)[C@@H](C)[C@H]1[C@@H](O[C@@H]2O[C@H](CO)[C@@H](O)[C@H](O)[C@H]2O)C[C@H]2[C@@H]3CC[C@H]4C[C@@H](O)C[C@@H](O[C@@H]5O[C@@H](C)[C@H](O)[C@@H](O)[C@H]5O)[C@]4(C)[C@H]3CC[C@]12C	> 10	> 100
CC(=O)OC[C@H]1O[C@@H](O[C@H]2C[C@H]3[C@@H]4CC[C@H]5C[C@@H](O)C[C@@H](O[C@@H]6O[C@@H](C)[C@H](O)[C@@H](O)[C@H]6O)[C@]5(C)[C@H]4CC[C@]3(C)[C@H]2[C@H](C)[C@@H](O)CCC(C)C)[C@H](O)[C@@H](O)[C@@H]1O[C@@H]1OC[C@](O)(CO)[C@H]1O	> 10	> 100
C[C@@H]1O[C@@H](O[C@H]2[C@H](O[C@@H]3C[C@H](O)CC4=CC[C@H]5[C@@H]6C[C@@H]7O[C@]8(C[C@H](O)[C@@H](C)CO8)[C@@H](C)[C@@H]7[C@@]6(C)CC[C@@H]5[C@]43C)OC[C@H](O)[C@@H]2O)[C@H](O)[C@H](O)[C@H]1O	5.2 (≈ 7.17 µM)	> 100
COc1cc([C@@H]2c3cc4c(cc3[C@@H](O[C@@H]3O[C@@H]5CO[C@@H](C)O[C@H]5[C@H](O)[C@H]3O)[C@H]3COC(=O)[C@H]23)OCO4)cc(OC)c1O [ETOPOSIDE]	0.23 (≈ 0.391 µM)	24.4 (≈ 41.5 µM)
